{"data": "Measurements gathered from unrelated publications", "target": "Rhodopsin kinase GRK1 (GRK1, Homo sapiens, UniProt Q15835)", "Sequence (Q15835 1-563, as in one of the studies)": "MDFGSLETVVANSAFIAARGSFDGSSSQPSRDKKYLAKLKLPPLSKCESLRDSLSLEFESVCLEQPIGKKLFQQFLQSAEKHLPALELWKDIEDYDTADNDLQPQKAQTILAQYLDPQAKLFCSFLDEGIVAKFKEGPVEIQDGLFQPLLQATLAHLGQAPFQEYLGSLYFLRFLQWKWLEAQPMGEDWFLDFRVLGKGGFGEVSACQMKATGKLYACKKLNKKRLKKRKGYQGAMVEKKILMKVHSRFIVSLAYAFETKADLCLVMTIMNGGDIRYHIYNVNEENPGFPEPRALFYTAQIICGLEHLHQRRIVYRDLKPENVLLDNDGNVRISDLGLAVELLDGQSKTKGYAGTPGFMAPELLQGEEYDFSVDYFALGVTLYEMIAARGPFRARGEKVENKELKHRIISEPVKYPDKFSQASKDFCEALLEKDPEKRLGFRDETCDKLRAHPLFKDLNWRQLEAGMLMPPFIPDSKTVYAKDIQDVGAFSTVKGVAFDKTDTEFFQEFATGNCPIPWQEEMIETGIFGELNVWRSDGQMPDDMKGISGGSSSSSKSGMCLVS", "note": "Each line is one published result; the experiments were not run side by side."}
{"Compound": "C[C@@H]1CCN(c2nccc(-c3cnn4ncccc34)n2)C1", "assay": "binding", "conditions": "1 µM", "remaining binding [%]": 77}
{"Compound": "O=C(NCCCN1CCOCC1)c1ccc(Nc2ncc(Cl)c(-c3ccc(Cl)s3)n2)cc1", "assay": "binding, competition with immobilised ligand", "conditions": "1 µM", "remaining binding [%]": 100}
{"Compound": "CS(=O)(=O)NCC[C@H](NC(=O)c1cncc2c1cnn2-c1ccc(F)cc1)c1ccnc(S(C)(=O)=O)c1", "assay": "cell-free assay, competition with immobilised ligand", "conditions": "1 µM", "remaining binding [%]": 100}
{"Compound": "O=C(c1ccc(Nc2nccc(-c3cc4ccccc4s3)n2)cc1)N1CCC(N2CCCC2)CC1", "assay": "binding, competition with immobilised ligand", "conditions": "1 µM", "remaining binding [%]": 93}
{"Compound": "C[C@@]1(Cc2ccc(C#N)cc2)C(=O)N(c2cc(Cl)cc(Cl)c2)c2ncc(C(=O)NC3(c4nc(C5CCC5)no4)CC3)n21", "assay": "cell-free assay, competition with immobilised ligand", "conditions": "1 µM", "remaining binding [%]": 100}
{"Compound": "N[C@H]1CCN(c2nccc(-c3cnn4ncccc34)n2)C1", "assay": "binding", "conditions": "1 µM", "remaining binding [%]": 100}
{"Compound": "CN([C@@H]1CCc2c(CC(=O)O)c3cc(S(C)(=O)=O)ccc3n2C1)S(=O)(=O)c1ccc(F)cc1", "assay": "cell-free assay, competition with immobilised ligand", "conditions": "1 µM", "remaining binding [%]": 70}
{"Compound": "F[C@@H]1CCN(c2nccc(-c3cnn4ncccc34)n2)C1", "assay": "binding", "conditions": "1 µM", "remaining binding [%]": 100}
{"Compound": "CCN1CCN(Cc2ccc(C(=O)Nc3ccc(C)c(Oc4ccc5c(c4)CC(=O)N5)c3)cc2C(F)(F)F)CC1", "assay": "binding, competition with immobilised ligand", "conditions": "1 µM", "remaining binding [%]": 100}
{"Compound": "Cn1cc(Cl)c2c(Oc3c(F)cc(Nc4cc(Cl)nc(N)n4)cc3F)ccnc21", "assay": "cell-free assay, competition with immobilised ligand", "conditions": "0.1 µM", "remaining binding [%]": 92}
{"Compound": "O=C(NCC1CCOCC1)c1n[nH]cc1NC(=O)c1c(F)cccc1F", "assay": "binding, competition with immobilised ligand", "conditions": "1 µM", "remaining binding [%]": 77}
{"Compound": "c1cnn2ncc(-c3ccnc(N4CCC45COC5)n3)c2c1", "assay": "binding", "conditions": "1 µM", "remaining binding [%]": 61}
{"Compound": "c1cncc(-c2cccc(Nc3nccc(NC4CCCCC4)n3)c2)c1", "assay": "binding, competition with immobilised ligand", "conditions": "10 µM", "remaining binding [%]": 44}
{"Compound": "CC1CCCN1c1nccc(-c2cnn3ncccc23)n1 (stereo not shown)", "assay": "binding", "conditions": "1 µM", "remaining binding [%]": 82}
{"Compound": "COc1cnc(Nc2cccc(S(N)(=O)=O)c2)nc1N1CCN(c2ccccc2)CC1", "assay": "binding, competition with immobilised ligand", "conditions": "1 µM", "remaining binding [%]": 99}
{"Compound": "CS(=O)(=O)N1CCCC(NC(=O)[C@H](CCC2CCCCC2)NC(=O)c2ccc(CNc3ncnc4c3nnn4-c3ccccc3)cc2)C1 (stereo partly shown)", "assay": "cell-free assay, competition with immobilised ligand", "conditions": "0.1 µM", "remaining binding [%]": 94}
{"Compound": "COc1cnc(Nc2cccc(S(N)(=O)=O)c2)nc1N1CCN(c2ccccc2)C(=O)C1", "assay": "binding, competition with immobilised ligand", "conditions": "1 µM", "remaining binding [%]": 97}
{"Compound": "COCCOc1nc(-c2ccc(Cl)nc2)nc2c1CN(C(=O)c1ncn3ccccc13)CC2", "assay": "cell-free assay, competition with immobilised ligand", "conditions": "0.1 µM", "remaining binding [%]": 100}
{"Compound": "Nc1ncc2c(n1)-c1c([nH]c3ccc(C#CC4CC4)cc13)CCCC2", "assay": "binding, competition with immobilised ligand", "conditions": "1 µM", "remaining binding [%]": 90}
